Data reported in ChEMBL document CHEMBL4715734, “Discovery of the Potent and Selective M1 PAM-Agonist N-[(3R,4S)-3-Hydroxytetrahydro-2H-pyran-4-yl]-5-methyl-4-[4-(1,3-thiazol-4-yl)benzyl]pyridine-2-carboxamide (PF-06767832): Evaluation of Efficacy and Cholinergic Side Effects” (J Med Chem, 2016).

Legend:
[1] = fCmax in rat at 15 mg/kg, po administered for 14 days; type: ADME, organism-based; details: in vivo, 336 h, time 14 day
Method in brief: (§1)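 2-week repeat oral dosing in rats, 0.5% methylcellulose formulation; N=4/sex/dose; doses 3, 10, 30 (males)/15 (females) mg/kg; unbound exposures reported per dose and sex.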

[2] = Toxicity in dog assessed as salivation at 3 mg/kg, po using spray-dried dispersion formulation; type: organism-based, Canis lupus familiaris; details: in vivo
[3] = Unbound plasma concentration in scopolamine-induced Wistar rat model at 1 mg/kg, po measured after 1 hr; type: ADME, organism-based; details: in vivo
Method in brief: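 Plasma sampled 1 h after oral dosing in satellite animals (N=2/dose) given the same dosing solution as the water-maze study (suspension in 0.5% methylcellulose in water); unbound concentration reported as the group average.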

[4] = Unbound brain concentration in scopolamine-induced Wistar rat model at 1 mg/kg, po measured after 1 hr; type: ADME, organism-based; details: in vivo
[5] = biological target: T1, Muscarinic acetylcholine receptor M1 (Homo sapiens) (UniProt P11229); experiment: Binding affinity to human muscarinic M1 receptor stably expressed in CHO cells assessed as increase in intracellular calcium level by measuring binding constant measured after 10 mins by Fluo-8AM dye based FLIPR TETRA method; type: cell-based; details: filed as positive allosteric modulator
T1 sequence (whole entry): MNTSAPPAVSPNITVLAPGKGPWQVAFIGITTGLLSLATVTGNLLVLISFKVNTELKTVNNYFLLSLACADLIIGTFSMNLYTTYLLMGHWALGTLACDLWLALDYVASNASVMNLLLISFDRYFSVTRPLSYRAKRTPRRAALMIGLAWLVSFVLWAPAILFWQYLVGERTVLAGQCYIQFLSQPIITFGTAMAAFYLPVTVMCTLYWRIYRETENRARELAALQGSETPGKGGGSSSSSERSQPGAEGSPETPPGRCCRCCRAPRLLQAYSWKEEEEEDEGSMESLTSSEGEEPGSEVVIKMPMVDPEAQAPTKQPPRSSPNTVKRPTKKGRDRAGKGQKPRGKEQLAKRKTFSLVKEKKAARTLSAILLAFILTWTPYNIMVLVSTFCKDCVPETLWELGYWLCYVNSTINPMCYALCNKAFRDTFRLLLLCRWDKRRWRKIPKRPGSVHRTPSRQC

[6] = Toxicity in male Beagle dog assessed as increase in blood pressure at 3 mg/kg, po observed upto 9 hrs post last dose by telemetry; type: organism-based, Canis lupus familiaris; details: in vivo
Method in brief: (§2)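 Crossover telemetry study in dogs at three oral doses (0.3, 1 and 3 mg/kg), N=4. Endpoints were blood pressure, maximum systolic left ventricular pressure, LV +dP/dt max, activity, heart rate, and RR, QT and QTc intervals, followed up to 9 h post dose.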

[7] = Toxicity in male Beagle dog assessed as decrease in RR interval at 3 mg/kg, po administered as single dose observed upto 9 hrs post last dose by telemetry; type: organism-based, Canis lupus familiaris; details: in vivo; method in brief: as §2
[8] = Toxicity in dog assessed as emesis at 15 mg/kg, po using spray-dried dispersion formulation; type: organism-based, Canis lupus familiaris; details: in vivo
Method in brief: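 Dogs received single escalating oral doses as a spray-dried dispersion (10% drug loading with HPMCAS-M). The dispersion was suspended in 0.5 wt% methylcellulose/0.5 wt% HPMCAS in 20 mM tris buffer, pH 7.4. One dog per sex per dose was used, and clinical signs were recorded.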

[9] = Unbound plasma concentration in CD-1 mouse at 10 mg/kg, sc measured after 2 hrs by LC-MS/MS analysis; type: ADME, organism-based; details: in vivo
[10] = biological target: T1, Muscarinic acetylcholine receptor M1 (Homo sapiens); experiment: Positive allosteric modulation of human muscarinic M1 receptor expressed in CHO cells assessed as increase in ACh-induced displacement of [3H]-NMS from M1 receptor at 10 uM by scintillation counting method relative to Ach alone; type: cell-based; details: filed as positive allosteric modulator
[11] = Toxicity in dog assessed as salivation at 5 mg/kg, po using spray-dried dispersion formulation; type: organism-based, Canis lupus familiaris; details: in vivo
[12] = Toxicity in male Beagle dog assessed as increase in maximum systolic left ventricular pressure at 1 mg/kg, po observed upto 9 hrs post last dose by telemetry; type: organism-based, Canis lupus familiaris; details: in vivo; method in brief: as §2
[13] = tested on: MDR1 (P-gp); experiment: Efflux ratio of permeability across basolateral to apical side over apical to basolateral side in dog MDCK-MDR1 cells; type: ADME, cell-based, Canis lupus familiaris
[14] = Unbound brain concentration in amphetamine-induced C57BL/6J mouse model of hyperlocomotion at 1 mg/kg, sc measured after 1 hr; type: ADME, organism-based; details: in vivo
Method in brief: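 Satellite PK animals from the mouse aLMA study, N=2/dose. Dosed subcutaneously with a solution in 5/15/80 DMSO/Solutol/water. Plasma and brain were sampled at T = 1 h.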

[15] = Toxicity in rat at 3 mg/kg, po administered for 14 days; type: organism-based; details: in vivo, 336 h, time 14 day
Method in brief: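 Two-week repeat-dose toxicity study in rats. Oral dosing in 0.5% methylcellulose at 3, 10, 30 (males)/15 (females) mg/kg, N=4/sex/dose. Food intake, body weight gain and histopathology were assessed.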

[16] = Unbound brain concentration in […] in Sprague-Dawley rat model at 3.2 mg/kg, sc measured after 1.67 hrs; type: ADME, organism-based; details: in vivo
Method in brief: (§3)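 Randomly selected animals (N=2/dose) at the end of the rat PPI study, T = 1.67 h. Dosed subcutaneously as a suspension in 0.5% methylcellulose in water. Plasma and brain concentrations were averaged.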

[17] = Partial agonist activity at muscarinic M2/M3 receptor in Hartley guinea pig ileum assessed as stimulation of contraction; type: tissue-based; details: Cavia porcellus
Method in brief: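 Agonist mode used a guinea pig ileum tissue bath with the compound applied alone. Concentration–response curves were run with or without the non-selective muscarinic antagonist atropine. Contraction was expressed relative to the maximal carbachol response.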

[18] = Unbound brain concentration in […] in Sprague-Dawley rat model at 0.32 mg/kg, sc measured after 1.67 hrs; type: ADME, organism-based; details: in vivo; method in brief: as §3
[19] = Ratio of fAUC in dog brain to plasma; type: ADME, cell-free, Canis lupus familiaris; details: brain and plasma, read-out: Ratio AUC
[20] = Unbound brain concentration in CD-1 mouse at 3.2 mg/kg, sc measured after 2 hrs by LC-MS/MS analysis; type: ADME, organism-based; details: in vivo
[21] = Toxicity in dog assessed as induction of loose stool at 0.3 mg/kg, po using spray-dried dispersion formulation; type: organism-based, Canis lupus familiaris; details: in vivo
[22] = fCmax in dog at 1 mg/kg, po measured after 4 hrs using spray-dried dispersion formulation; type: ADME, organism-based, Canis lupus familiaris; details: in vivo
Method in brief: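 Dogs from the crossover cardiovascular telemetry study (N=4), dosed orally at 0.3, 1 and 3 mg/kg; unbound Cmax extrapolated from 4 h post-dose in-life plasma samples.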

[23] = biological target: T1, Muscarinic acetylcholine receptor M1 (Homo sapiens); experiment: Binding affinity to human muscarinic M1 receptor stably expressed in CHO cells assessed as increase in intracellular calcium level measured after 10 mins by Fluo-8AM dye based FLIPR TETRA method; type: cell-based; details: filed as positive allosteric modulator
[24] = Ratio of fAUC in CD-1 mouse brain to plasma at 1 to 10 mg/kg, sc measured after 2 hrs by LC-MS/MS analysis; type: ADME, organism-based; details: brain and plasma, dose 1-10 mg/kg, read-out: Ratio AUC
[25] = fCmax in rat at 3 mg/kg, po administered for 14 days; type: ADME, organism-based; details: in vivo, 336 h, time 14 day; method in brief: as §1
[26] = biological target: T2, Muscarinic acetylcholine receptor M1 (Homo sapiens, UniProt P11229); experiment: Positive allosteric modulation of muscarinic M1 receptor (unknown origin) assessed as increase in Ach-induced recruitment of beta-arrestin by Path Hunter assay; type: cell-based, CHO
T2 sequence (P11229 whole entry): T1 sequence (whole entry)

[27] = fCmax in rat at 10 mg/kg, po administered for 14 days; type: ADME, organism-based; details: in vivo, 336 h, time 14 day; method in brief: as §1
[28] = fAUC (0 to 24 hrs) in rat at 15 mg/kg, po administered for 14 days; type: ADME, organism-based; details: in vivo, 336 h, time 14 day; method in brief: as §1

Cc1cnc(C(=O)N[C@H]2CCOC[C@@H]2O)cc1Cc1ccc(-c2cscn2)cc1
fCmax [1]: 708 nM
Activity [2]: Toxic
Cp(f) [3]: 19.6 nM
Drug uptake(free) [4]: 6.7 nM
Kb [5]: 5000 nM
Activity [6]: 7 mmHg
Activity [7]: Toxic
Activity [8]: Toxic
Cp(f) [9]: 574 nM
fold change (FC) [10]: 339
Activity [11]: Toxic
Activity [12]: 8 mmHg
efflux ratio [13]: 1.3
Drug uptake(free) [14]: 18.5 nM
Activity [15]: Non-Toxic
Drug uptake(free) [16]: 44.4 nM
EC50 [17]: 351 nM
Drug uptake(free) [18]: 4.3 nM
Kp uu [19]: 0.3
Drug uptake(free) [20]: 52.8 nM
Activity [21]: Toxic
fCmax [22]: 169 nM
Ka [23]: 2 µM
Kp uu at 2 h [24]: 0.34
fCmax [25]: 195 nM
EC50 [26]: 365 nM
fCmax [27]: 562 nM
fAUC [28]: 9.768 µM·h
